# Measurements taken from ChEMBL document CHEMBL2093137, “WHO-TDR NTD Screening”.
# What was measured:
# Brugia malayi [1] = experiment: (§1) WHO-TDR: Lymphatic Filariasis; type: functional; design: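 tested at 10 µM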
# In short: (§2)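 The screening set was a 10,000-compound diverse library from Life Chemicals, filtered for drug-likeness and for reactive groups. It was run against Brugia malayi microfilariae as whole organisms, using previously published standard procedures. Reference drugs acted as positive controls, and activity is reported both as percent inhibition and as IC50.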
# Brugia malayi [2] = experiment: as §1; type: functional, organism-based; in short: as §2
# Leishmania infantum = experiment: WHO-TDR: Leishmaniasis; type: functional, organism-based, Mus musculus; conditions: Macrophage
# In short: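 Following previously published standard procedures, a whole-organism screen was run on Leishmania infantum MHOM/MA(BE)/67 amastigotes within murine peritoneal macrophages, with a reference drug as positive control. The 10,000 compounds tested formed a diverse Life Chemicals library filtered for drug-likeness and reactive groups. Potency against the parasite is reported as IC50.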
# Trypanosoma cruzi = experiment: WHO-TDR: Chagas disease; type: functional, organism-based, Homo sapiens; conditions: MRC5
# In short: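 Whole-organism screen of a 10,000-compound diverse library from Life Chemicals, filtered for drug-likeness and reactive groups, against intracellular amastigotes of Trypanosoma cruzi Tulahuen CL2 beta-galactosidase strain grown in MRC-5SV2 human lung fibroblast host cells. The assay followed previously published standard procedures, with a reference drug as positive control. Antiparasitic potency is reported as IC50.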
# Plasmodium falciparum K1 = experiment: WHO-TDR: Malaria; type: functional, organism-based, Homo sapiens; conditions: Erythrocyte
# In short: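 Following previously published standard procedures, with a reference drug serving as positive control, compounds were tested on the Plasmodium falciparum K1 strain inside human red blood cells. The 10,000-compound diverse set came from Life Chemicals after filtering for drug-likeness and reactive groups. Potency against the parasite appears as IC50.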
# Schistosoma mansoni = experiment: WHO-TDR: Schistosomiasis; type: functional; design: concentration or dose not given beside the values
# In short: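 Percent inhibition and IC50 describe activity against whole Schistosoma mansoni worms of the Puerto Rican strain, tested as larvae and/or adults. The compounds screened were a diverse set of 10,000 from Life Chemicals, filtered for drug-likeness and reactive groups. Testing followed previously published standard procedures, with a reference drug as positive control.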
# [3] = system: Trypanosoma brucei brucei; experiment: WHO-TDR: Human African Trypanosomiasis (HAT); type: functional, organism-based; conditions: Squib-427
# In short: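 Bloodstream forms of the Trypanosoma brucei Squib 427 strain were tested in a whole-organism screen with a diverse library from Life Chemicals of 10,000 compounds. Before screening, the library was filtered for drug-likeness and for reactive groups. The assay used previously published standard procedures and included reference drugs as positive controls. Potency against the parasite is expressed as IC50.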
# Brugia malayi [4] = experiment: as §1; type: functional; design: concentration or dose not given beside the values; in short: as §2; remark: listed apart in the source
# [5] = WHO-TDR: Cytotoxicity; type: toxicity, cell-based; conditions: human, MRC5 cells
# Onchocerca lienalis = experiment: WHO-TDR: Onchocerciasis; type: functional; design: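 at 12.5 µM on microfilariae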
# In short: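 Percent inhibition and IC50 describe activity against microfilariae of Onchocerca ochengi or Onchocerca lienalis, used as animal-pathogen substitutes for the human parasite. The compounds tested made up a 10,000-member diverse library from Life Chemicals.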
Compound,IC50 (Brugia malayi [2]),IC50 (Leishmania infantum),IC50 (Plasmodium falciparum K1),IC50 [3],% Inhibition (Brugia malayi [1]),IC50 (Trypanosoma cruzi),% Inhibition (Schistosoma mansoni),% Inhibition (Brugia malayi [4]),IC50 [5],% Inhibition (Onchocerca lienalis)
COc1cccc2sc(Nc3nnc(-c4cccs4)o3)nc12,5.09 µM,3.17 µg/mL,1.25 µg/mL,0.346 µg/mL,100%,0.313 µg/mL,0%,50%,1.83 µg/mL,
c1ccc2c(CCNc3[nH]cnc4ncnc3-4)c[nH]c2c1,,> 8.35 µg/mL,> 8.35 µg/mL,> 8.35 µg/mL,0%,0.588 µg/mL,0%,0%,1.91 µg/mL,13.4%
CC1CCc2c(sc(Nc3nc4c(F)cccc4s3)c2C(N)=O)C1 (stereo unspecified),4.99 µM,3.51 µg/mL,2.69 µg/mL,2.31 µg/mL,100%,4.66 µg/mL,0%,25%,> 10.8 µg/mL,
CN1CCc2c(OCC(=O)N3N=C(c4cccs4)CC3c3ccc(F)cc3)cccc2C1=O (stereo unspecified),,0.947 µg/mL,7.38 µg/mL,4.45 µg/mL,90%,2.3 µg/mL,0%,0%,> 13.9 µg/mL,0%
COc1ccc2nc(N(CCCN(C)C)C(=O)CCCSc3ccccc3)sc2c1,,4.66 µg/mL,3.35 µg/mL,0.455 µg/mL,0%,2.53 µg/mL,0%,0%,4.06 µg/mL,12.34%
COc1cccc2sc(Nc3sc4c(c3C(N)=O)CCCC4)nc12,4.51 µM,4.55 µg/mL,4.55 µg/mL,0.947 µg/mL,100%,3 µg/mL,12.5%,50%,3.58 µg/mL,
Cc1nc2ccc3nc(Nc4nc5c(F)cccc5s4)sc3c2s1,5.21 µM,> 11.2 µg/mL,> 11.2 µg/mL,> 11.2 µg/mL,100%,> 11.2 µg/mL,0%,50%,> 11.2 µg/mL,
CCOC(=O)c1sc(Nc2nc3c(F)cccc3s2)nc1C,4.99 µM,6.9 µg/mL,> 10.1 µg/mL,> 10.1 µg/mL,100%,> 10.1 µg/mL,0%,50%,> 10.1 µg/mL,
CC(=O)Nc1ccc2nc(Nc3nc4ccc(C(C)C)cc4s3)sc2c1,5.09 µM,4.12 µg/mL,2.19 µg/mL,4.49 µg/mL,100%,2.37 µg/mL,0%,25%,> 11.5 µg/mL,
CC(C)c1ccc2nc(Nc3nc4ccc(S(C)(=O)=O)cc4s3)sc2c1,4.95 µM,3.92 µg/mL,> 12.1 µg/mL,> 12.1 µg/mL,100%,> 12.1 µg/mL,0%,25%,> 12.1 µg/mL,
COc1ccc(NC(=O)c2oc3ccccc3c2NC(=O)c2cccc(Cl)c2)c(OC)c1,4.49 µM,> 13.5 µg/mL,> 13.5 µg/mL,> 13.5 µg/mL,100%,> 13.5 µg/mL,25%,0%,> 13.5 µg/mL,

# Further lines, with some results ahead:
IC50 (Brugia malayi [2]),IC50 (Leishmania infantum),IC50 (Plasmodium falciparum K1),IC50 [3],Compound,% Inhibition (Brugia malayi [1]),IC50 (Trypanosoma cruzi),% Inhibition (Schistosoma mansoni),% Inhibition (Brugia malayi [4]),IC50 [5],% Inhibition (Onchocerca lienalis)
3.54 µM,> 9.05 µg/mL,> 9.05 µg/mL,> 9.05 µg/mL,COc1cccc2c1CCN(Cc1ccc(Cl)cc1)C2=O,100%,2.48 µg/mL,0%,,> 9.05 µg/mL,40%
3.27 µM,> 10.4 µg/mL,> 10.4 µg/mL,> 11.1 µg/mL,O=C(Nc1nc2c(F)cc(F)cc2s1)c1nc2ccccc2s1,100%,> 10.4 µg/mL,0%,50%,> 10.4 µg/mL,
1.07 µM,4.64 µg/mL,> 14.3 µg/mL,> 15.3 µg/mL,Cc1c(Cl)ccc2sc(NC(=O)c3ccc(S(=O)(=O)N4CC(C)CC(C)C4)cc3)nc12 (stereo unspecified),100%,> 14.3 µg/mL,0%,80%,> 14.3 µg/mL,
3.97 µM,> 9.93 µg/mL,> 9.93 µg/mL,> 10.6 µg/mL,O=C(Nc1nc2c(Cl)ccc(Cl)c2s1)C1=COCCO1,100%,> 9.93 µg/mL,0%,25%,> 9.93 µg/mL,
2.5 µM,> 10.2 µg/mL,> 10.2 µg/mL,> 10.9 µg/mL,Cc1cc(C)c2sc(NC(=O)c3nc4ccccc4s3)nc2c1,100%,> 10.2 µg/mL,0%,25%,> 10.2 µg/mL,
2.18 µM,3.31 µg/mL,> 10.5 µg/mL,> 11.2 µg/mL,COc1cccc(C(=O)Nc2nnc(-c3ccc4c(c3)CCCC4)o2)c1,100%,> 10.5 µg/mL,25%,50%,> 10.5 µg/mL,
4.49 µM,6.13 µg/mL,> 11.8 µg/mL,3.79 µg/mL,O=C(Nc1nnc(-c2ccc3c(c2)CCCC3)o1)c1cc(Cl)sc1Cl,100%,3.88 µg/mL,0%,50%,> 11.8 µg/mL,
3.54 µM,> 11 µg/mL,> 11 µg/mL,3.56 µg/mL,CCCCc1ccc(NC(=O)CSc2cn(CC)c3ccccc23)cc1,100%,2.93 µg/mL,0%,0%,> 11 µg/mL,
3.44 µM,> 9.52 µg/mL,> 9.52 µg/mL,3.81 µg/mL,COc1cccc2sc(Nc3nc4c(s3)CCCC4)nc12,100%,> 9.52 µg/mL,0%,50%,> 9.52 µg/mL,
4.49 µM,> 12 µg/mL,> 12 µg/mL,> 12 µg/mL,CCOc1cccc2sc(Nc3nc4ccc5sc(C)nc5c4s3)nc12,100%,> 12 µg/mL,0%,50%,> 12 µg/mL,
4.36 µM,> 9.16 µg/mL,> 9.16 µg/mL,> 9.16 µg/mL,Fc1cccc2sc(Nc3nc4c(s3)CCCC4)nc12,100%,> 9.16 µg/mL,0%,50%,> 9.16 µg/mL,
4.49 µM,> 11.4 µg/mL,6.16 µg/mL,> 11.4 µg/mL,CS(=O)(=O)c1ccc2nc(Nc3nc4c(F)cccc4s3)sc2c1,100%,> 11.4 µg/mL,0%,25%,> 11.4 µg/mL,
2.61 µM,0.323 µg/mL,0.312 µg/mL,< 0.102 µg/mL,COc1ccc2nc(Nc3nc(-c4ccccn4)cs3)sc2c1,100%,< 0.102 µg/mL,0%,25%,0.129 µg/mL,
